Experimental data from ChEMBL document CHEMBL1144441, “Identification of a novel cardenolide (2''-oxovoruscharin) from Calotropis procera and the hemisynthesis of novel derivatives displaying potent in vitro antitumor activities and high in vivo tolerance: structure-activity relationship analyses” (J Med Chem, 2005).

Columns and labels:
[1] = In vitro cytotoxic activity against human C32 cancer cell lines after 3 days of culture; type: functional
In short: (§1)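 MTT overall-growth panel across 57 human cancer lines. Cells were plated for 24 h at 10 000–40 000 cells/mL, depending on cell type. Drugs were given at nine concentrations, 10^-9 to 10^-5 M in semilog steps, for 3 days. Absorbance was read at 570 nm with a 630 nm reference, in sextuplicate. Surviving cells are expressed as % of untreated control (100%).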

T-24 = test: In vitro cytotoxic activity against human T24 cancer cell lines after 3 days of culture; type: functional
In short: (§2)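 Human cancer cell lines, seeded 10 000–40 000 cells/mL and plated for 24 h, then exposed 72 h to nine drug concentrations from 10^-9 to 10^-5 M in semilog steps. Overall growth read by MTT reduction to formazan, absorbance at 570 nm (reference 630 nm). Sextuplicate wells; IC50 is the concentration reducing overall growth by 50% versus untreated control.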

A204 = test: In vitro cytotoxic activity against human A204 cancer cell lines after 3 days of culture; type: functional; in short: as §1
A-427 = test: In vitro cytotoxic activity against human A427 cancer cell lines after 3 days of culture; type: functional; in short: as §1
A549 = test: In vitro cytotoxic activity against human A549 cancer cell lines after 3 days of culture; type: functional; in short: as §1
ACHN = test: In vitro cytotoxic activity against human ACHN cancer cell lines after 3 days of culture; type: functional; in short: as §1
FaDu = test: In vitro cytotoxic activity against human FaDu cancer cell lines after 3 days of culture; type: functional; in short: as §1
[2] = In vitro cytotoxic activity against human G361 cancer cell lines after 3 days of culture; type: functional; in short: as §1
HT-29 = test: In vitro cytotoxic activity against human HT-29 cancer cell lines after 3 days of culture; type: functional; in short: as §1
ZR-75-1 = test: In vitro cytotoxic activity against human ZR-75-1 cancer cell lines after 3 days of culture; type: functional; in short: as §2
Malme-3M = test: In vitro cytotoxic activity against human MALME-3M cancer cell lines after 3 days of culture; type: functional; in short: as §1
[3] = In vitro cytotoxic activity against human […] cancer cell lines after 3 days of culture; type: functional; in short: as §1
[4] = In vitro cytotoxic activity against human SK-LMS-1 cancer cell lines after 3 days of culture; type: functional; in short: as §1
[5] = In vitro cytotoxic activity against human SK-UT-1B cancer cell lines after 3 days of culture; type: functional; in short: as §2
SK-MEL-28 = test: In vitro cytotoxic activity against human SKMEL-28 cancer cell lines after 3 days of culture; type: functional; in short: as §2
LoVo = test: In vitro cytotoxic activity against human LoVo cancer cell lines after 3 days of culture; type: functional; in short: as §1
PC-3 = test: In vitro cytotoxic activity against human PC-3 cancer cell lines after 3 days of culture; type: functional; in short: as §1
T98G = test: In vitro cytotoxic activity against human T98G cancer cell lines after 3 days of culture; type: functional; in short: as §2
WiDr = test: In vitro cytotoxic activity against human WiDr cancer cell lines after 3 days of culture; type: functional; in short: as §2
[6] = In vitro cytotoxic activity against human 769-P cancer cell lines after 3 days of culture; type: functional; in short: as §1
786-0 = test: In vitro cytotoxic activity against human 786-O cancer cell lines after 3 days of culture; type: functional; in short: as §1
A498 = test: In vitro cytotoxic activity against human A-498 cancer cell lines after 3 days of culture; type: functional; in short: as §1
BT-20 = test: In vitro cytotoxic activity against human BT-20 cancer cell lines after 3 days of culture; type: functional; in short: as §1
DLD-1 = test: In vitro cytotoxic activity against human DLD-1 cancer cell lines after 3 days of culture; type: functional; in short: as §1
DU-145 = test: In vitro cytotoxic activity against human DU145 cancer cell lines after 3 days of culture; type: functional; in short: as §1
LNCaP = test: In vitro cytotoxic activity against human LNCaP cancer cell lines after 3 days of culture; type: functional; in short: as §1
[7] = In vitro cytotoxic activity against human SCC-9 cancer cell lines after 3 days of culture; type: functional; in short: as §1
[8] = In vitro cytotoxic activity against human SW948 cancer cell lines after 3 days of culture; type: functional; in short: as §2
T47D = test: In vitro cytotoxic activity against human T-47D cancer cell lines after 3 days of culture; type: functional; in short: as §2
[9] = In vitro cytotoxic activity against human AL-12T cancer cell lines after 3 days of culture; type: functional; in short: as §1
BXPC-3 = test: In vitro cytotoxic activity against human BxPC-3 cancer cell lines after 3 days of culture; type: functional; in short: as §1
CAKI-2 = test: In vitro cytotoxic activity against human CAKI-2 cancer cell lines after 3 days of culture; type: functional; in short: as §1
HCT-15 = test: In vitro cytotoxic activity against human HCT-15 cancer cell lines after 3 days of culture; type: functional; in short: as §1
[10] = In vitro cytotoxic activity against human HT144 cancer cell lines after 3 days of culture; type: functional; in short: as §1
HT-1080 = test: In vitro cytotoxic activity against human HT1080 cancer cell lines after 3 days of culture; type: functional; in short: as §1
[11] = In vitro cytotoxic activity against human Hs 174.T cancer cell lines after 3 days of culture; type: functional; in short: as §1
MES-SA = test: In vitro cytotoxic activity against human MES-SA cancer cell lines after 3 days of culture; type: functional; in short: as §1
PANC-1 = test: In vitro cytotoxic activity against human Panc-1 cancer cell lines after 3 days of culture; type: functional; in short: as §1
U-87 MG = test: In vitro cytotoxic activity against human U87MG cancer cell lines after 3 days of culture; type: functional, U-87MG ATCC; in short: as §2
[12] = In vitro cytotoxic activity against human Capan-2 cancer cell lines after 3 days of culture; type: functional; in short: as §1
HT1197 = test: In vitro cytotoxic activity against human HT1197 cancer cell lines after 3 days of culture; type: functional; in short: as §1
U373 MG = test: In vitro cytotoxic activity against human U-373MG cancer cell lines after 3 days of culture; type: functional, U-373MG ATCC; in short: as §2
[13] = In vitro cytotoxic activity against human Hs 766.T cancer cell lines after 3 days of culture; Activity expressed as log IC50; type: functional
In short: (§3)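 Adherent human cancer cell lines seeded at 10 000 to 40 000 cells/mL (depending on cell type) and left 24 h before treatment. Nine concentrations, 10^-9 to 10^-5 M in semilog steps, for 72 h. Growth measured by MTT reduction to formazan, absorbance 570 nm (reference 630 nm). Sextuplicate wells. IC50 is the concentration giving 50% lower overall growth than control.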

[14] = In vitro cytotoxic activity against human SW1088 cancer cell lines after 3 days of culture; Activity expressed as log IC50; type: functional; in short: as §3
[15] = In vitro cytotoxic activity against human SW1783 cancer cell lines after 3 days of culture; Activity expressed as log IC50; type: functional; in short: as §3
CFPAC-1 = test: In vitro cytotoxic activity against human CFPAC-1 cancer cell lines after 3 days of culture; Activity expressed as log IC50; type: functional; in short: as §3
[16] = In vitro cytotoxic activity against human Su.86.86 cancer cell lines after 3 days of culture; type: functional; in short: as §2
MIA PaCa-2 = test: In vitro cytotoxic activity against human MiaPaca-2 cancer cell lines after 3 days of culture; type: functional; in short: as §1
MDA-MB-231 = test: In vitro cytotoxic activity against human MDA-MB-231 cancer cell lines after 3 days of culture; type: functional; in short: as §1
[17] = In vitro cytotoxic activity against human Detroit 562 cancer cell lines after 3 days of culture; type: functional; in short: as §1
[18] = In vitro cytotoxic activity against human MCF7HTB-22 cancer cell lines after 3 days of culture; type: functional; in short: as §1
H4 = test: In vitro cytotoxic activity against human H4 cancer cell lines after 3 days of culture; Activity expressed as log IC50; type: functional; in short: as §3
[19] = In vitro cytotoxic activity against human Hs 729 cancer cell lines after 3 days of culture; type: functional; in short: as §1
Hs-578T = test: In vitro cytotoxic activity against human Hs 578.T cancer cell lines after 3 days of culture; type: functional; in short: as §1
[20] = In vitro cytotoxic activity against human Hs 683 cancer cell lines after 3 days of culture; Activity expressed as log IC50; type: functional; in short: as §3

**Q.** With CCc1c2c(nc3ccc(O)cc13)-c1cc3c(c(=O)n1C2)COC(=O)[C@]3(O)CC [7-ETHYL-10-HYDROXYCAMPTOTHECIN] as the compound, how does the Log IC50 [1] read?
**A.** -8.7

**Q.** And the Log IC50 (T-24)?
**A.** -8.2

**Q.** And the Log IC50 (A204)?
**A.** -7.7

**Q.** What about the Log IC50 (A-427) of the same compound?
**A.** -9

**Q.** And the Log IC50 (A549)?
**A.** -7.4

**Q.** What about the Log IC50 (ACHN) of the same compound?
**A.** -8.3

**Q.** What about the Log IC50 (FaDu) of the same compound?
**A.** -8.9

**Q.** And the Log IC50 [2]?
**A.** -5.6

**Q.** And the Log IC50 (HT-29)?
**A.** -7.5

**Q.** And the Log IC50 (ZR-75-1)?
**A.** -7.4

**Q.** And the Log IC50 (Malme-3M)?
**A.** -5.2

**Q.** And the Log IC50 [3]?
**A.** -9

**Q.** What about the Log IC50 [4] of the same compound?
**A.** -6.4

**Q.** And the Log IC50 [5]?
**A.** -9

**Q.** What about the Log IC50 (SK-MEL-28) of the same compound?
**A.** -7.3

**Q.** What about the Log IC50 (LoVo) of the same compound?
**A.** -6.4

**Q.** What about the Log IC50 (PC-3) of the same compound?
**A.** -6.7

**Q.** What about the Log IC50 (T98G) of the same compound?
**A.** -7.3

**Q.** And the Log IC50 (WiDr)?
**A.** -6.6

**Q.** And the Log IC50 [6]?
**A.** -7.9

**Q.** What about the Log IC50 (786-0) of the same compound?
**A.** -8.3

**Q.** And the Log IC50 (A498)?
**A.** -6.9

**Q.** What about the Log IC50 (BT-20) of the same compound?
**A.** -6.5

**Q.** What about the Log IC50 (DLD-1) of the same compound?
**A.** -6.8

**Q.** And the Log IC50 (DU-145)?
**A.** -9

**Q.** What about the Log IC50 (LNCaP) of the same compound?
**A.** -5.5

**Q.** And the Log IC50 [7]?
**A.** -6.1

**Q.** And the Log IC50 [8]?
**A.** -7.7

**Q.** What about the Log IC50 (T47D) of the same compound?
**A.** -7.3

**Q.** What about the Log IC50 [9] of the same compound?
**A.** -6.1

**Q.** And the Log IC50 (BXPC-3)?
**A.** -7.1

**Q.** And the Log IC50 (CAKI-2)?
**A.** -5.3

**Q.** What about the Log IC50 (HCT-15) of the same compound?
**A.** -7.1

**Q.** And the Log IC50 [10]?
**A.** -7.6

**Q.** And the Log IC50 (HT-1080)?
**A.** -7.3

**Q.** What about the Log IC50 [11] of the same compound?
**A.** -6.9

**Q.** And the Log IC50 (MES-SA)?
**A.** -7.1

**Q.** And the Log IC50 (PANC-1)?
**A.** -5.1

**Q.** And the Log IC50 (U-87 MG)?
**A.** -8.1

**Q.** What about the Log IC50 [12] of the same compound?
**A.** -6.3

**Q.** And the Log IC50 (HT1197)?
**A.** -5

**Q.** What about the Log IC50 (U373 MG) of the same compound?
**A.** -9

**Q.** What about the Log IC50 [13] of the same compound?
**A.** -5.6

**Q.** And the Log IC50 [14]?
**A.** -5.4

**Q.** And the Log IC50 [15]?
**A.** -7.3

**Q.** And the Log IC50 (CFPAC-1)?
**A.** -8.3

**Q.** And the Log IC50 [16]?
**A.** -6.5

**Q.** What about the Log IC50 (MIA PaCa-2) of the same compound?
**A.** -6.6

**Q.** What about the Log IC50 (MDA-MB-231) of the same compound?
**A.** -5.3

**Q.** What about the Log IC50 [17] of the same compound?
**A.** -8

**Q.** And the Log IC50 [18]?
**A.** -7.5

**Q.** And the Log IC50 (H4)?
**A.** -6.5

**Q.** What about the Log IC50 [19] of the same compound?
**A.** -7.3

**Q.** What about the Log IC50 (Hs-578T) of the same compound?
**A.** -6.3

**Q.** And the Log IC50 [20]?
**A.** -7
